From publication PMC12709667 (Journal of Clinical Pharmacology, 2025)

What was measured:
[1] = target: T1, UGT1A1 (Homo sapiens, UniProt P22309); assay: Phase 2 enzyme substrate assessment; format: in vitro ADME
T1 sequence (P22309 26-533): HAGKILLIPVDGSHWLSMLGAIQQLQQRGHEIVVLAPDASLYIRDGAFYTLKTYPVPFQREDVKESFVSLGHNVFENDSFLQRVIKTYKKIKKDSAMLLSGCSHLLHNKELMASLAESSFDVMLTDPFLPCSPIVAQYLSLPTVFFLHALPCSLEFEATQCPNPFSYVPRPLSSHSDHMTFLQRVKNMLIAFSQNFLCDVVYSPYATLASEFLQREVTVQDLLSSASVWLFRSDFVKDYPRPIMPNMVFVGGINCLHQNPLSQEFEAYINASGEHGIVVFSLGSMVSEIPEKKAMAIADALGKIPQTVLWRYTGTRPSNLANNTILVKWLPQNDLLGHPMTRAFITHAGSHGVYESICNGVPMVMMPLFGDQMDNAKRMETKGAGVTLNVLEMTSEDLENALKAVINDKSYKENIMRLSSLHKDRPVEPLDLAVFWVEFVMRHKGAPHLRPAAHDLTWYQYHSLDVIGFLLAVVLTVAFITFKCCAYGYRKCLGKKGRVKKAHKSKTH

[2] = target: T2, BCRP (Homo sapiens, UniProt Q9UNQ0); assay: DDI perpetrator study: rosuvastatin probe; format: in vivo; settings: miricorilant 400 mg once daily as perpetrator
T2 sequence (Q9UNQ0 1-655): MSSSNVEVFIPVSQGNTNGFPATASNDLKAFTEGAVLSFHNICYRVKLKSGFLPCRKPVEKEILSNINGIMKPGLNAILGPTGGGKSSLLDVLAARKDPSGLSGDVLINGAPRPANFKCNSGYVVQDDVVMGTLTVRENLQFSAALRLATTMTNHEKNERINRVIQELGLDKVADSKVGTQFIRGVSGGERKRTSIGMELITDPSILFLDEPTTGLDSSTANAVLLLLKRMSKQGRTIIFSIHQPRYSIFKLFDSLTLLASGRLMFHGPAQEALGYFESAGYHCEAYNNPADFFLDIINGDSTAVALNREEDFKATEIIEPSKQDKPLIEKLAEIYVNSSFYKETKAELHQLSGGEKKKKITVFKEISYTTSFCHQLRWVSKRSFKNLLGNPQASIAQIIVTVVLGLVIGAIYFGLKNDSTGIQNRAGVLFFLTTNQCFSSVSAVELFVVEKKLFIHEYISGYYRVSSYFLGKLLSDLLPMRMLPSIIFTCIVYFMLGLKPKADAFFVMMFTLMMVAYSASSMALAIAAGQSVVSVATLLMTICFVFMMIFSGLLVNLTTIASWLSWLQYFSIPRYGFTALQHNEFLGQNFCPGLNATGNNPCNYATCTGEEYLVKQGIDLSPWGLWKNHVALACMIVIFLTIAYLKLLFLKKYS

[3] = system: CYP3A4; settings: miricorilant 400 mg once daily as perpetrator
[4] = target: CYP2C19 (Homo sapiens, UniProt P33261); assay: DDI victim study with fluvoxamine; format: in vivo; settings: with strong CYP2C19 inhibitor fluvoxamine
CYP2C19, sequence (P33261 whole entry): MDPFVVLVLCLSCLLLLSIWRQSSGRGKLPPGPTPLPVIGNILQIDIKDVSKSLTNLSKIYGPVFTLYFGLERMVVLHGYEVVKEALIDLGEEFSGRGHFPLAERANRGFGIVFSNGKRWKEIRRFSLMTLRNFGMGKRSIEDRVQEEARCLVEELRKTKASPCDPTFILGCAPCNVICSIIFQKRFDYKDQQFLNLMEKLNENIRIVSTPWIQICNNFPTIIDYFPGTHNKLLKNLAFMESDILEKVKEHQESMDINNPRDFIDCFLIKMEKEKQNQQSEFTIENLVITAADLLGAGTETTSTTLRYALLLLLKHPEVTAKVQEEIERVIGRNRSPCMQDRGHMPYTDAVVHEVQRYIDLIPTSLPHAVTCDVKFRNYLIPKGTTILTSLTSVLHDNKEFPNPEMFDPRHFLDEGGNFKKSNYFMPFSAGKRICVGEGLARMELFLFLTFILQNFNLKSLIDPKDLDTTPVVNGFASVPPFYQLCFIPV

[5] = target: CYP3A4 (Homo sapiens, UniProt P08684); assay: biochemical; format: in vitro ADME
CYP3A4 (Homo sapiens, UniProt P08684), sequence (P08684 whole entry): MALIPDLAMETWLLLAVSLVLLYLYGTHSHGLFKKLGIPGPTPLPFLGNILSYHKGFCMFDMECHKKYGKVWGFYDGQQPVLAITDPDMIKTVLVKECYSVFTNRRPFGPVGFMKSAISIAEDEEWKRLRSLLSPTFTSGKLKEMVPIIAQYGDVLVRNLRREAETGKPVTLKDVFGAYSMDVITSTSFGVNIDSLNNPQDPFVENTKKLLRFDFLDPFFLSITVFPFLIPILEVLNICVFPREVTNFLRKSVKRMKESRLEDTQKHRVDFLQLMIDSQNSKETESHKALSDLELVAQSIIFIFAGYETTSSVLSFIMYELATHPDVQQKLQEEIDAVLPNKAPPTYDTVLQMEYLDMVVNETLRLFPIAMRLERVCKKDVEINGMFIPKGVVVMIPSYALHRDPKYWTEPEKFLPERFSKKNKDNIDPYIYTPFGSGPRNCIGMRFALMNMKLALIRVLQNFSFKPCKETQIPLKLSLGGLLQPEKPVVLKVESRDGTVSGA

[6] = target: T3, CYP2B6 (Homo sapiens, UniProt P20813); format: in vitro ADME
T3 sequence (P20813 1-491): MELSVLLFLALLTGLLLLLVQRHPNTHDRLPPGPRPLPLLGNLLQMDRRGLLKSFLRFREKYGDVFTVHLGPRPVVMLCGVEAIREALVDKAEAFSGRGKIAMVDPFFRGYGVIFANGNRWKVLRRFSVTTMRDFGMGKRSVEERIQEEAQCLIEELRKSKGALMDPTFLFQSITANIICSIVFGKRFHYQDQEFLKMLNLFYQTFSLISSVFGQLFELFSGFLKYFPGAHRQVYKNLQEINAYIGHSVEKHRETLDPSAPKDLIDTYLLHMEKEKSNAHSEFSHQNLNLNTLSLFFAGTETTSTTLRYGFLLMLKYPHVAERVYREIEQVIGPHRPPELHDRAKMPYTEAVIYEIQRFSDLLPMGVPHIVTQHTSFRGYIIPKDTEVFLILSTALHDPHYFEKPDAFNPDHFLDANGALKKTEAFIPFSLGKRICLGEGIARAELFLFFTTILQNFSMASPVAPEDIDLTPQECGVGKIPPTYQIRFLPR

[7] = In vitro blood/plasma partitioning; format: in vitro ADME; settings: monkey, whole blood
How it was run: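 Test compound was added to rat, monkey or human whole blood and incubated, then centrifuged to obtain plasma. The plasma concentration was measured by LC-MS. It was compared with the concentration in directly spiked plasma of the same species.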

## O=c1[nH]c(=O)c(Cc2cccc(C(F)(F)F)c2)c([C@H]2CC[C@H](c3ccccc3)CC2)[nH]1 [miricorilant]
[1]
  Substrate of UGT1A1: not a substrate
[2]
  clinical inhibition of BCRP: moderate inhibitor
[3]
  clinical inhibition of CYP3A4: does not inhibit
[4]
  clinical sensitivity as substrate of CYP2C19: moderately sensitive substrate
[5]
  IC50: 3.4 µM
  time dependence of CYP3A4 inhibition: not time dependent
[6]
  inhibition of CYP2B6: No inhibition
[7]
  blood plasma ratio: 0.83
